Measurements reported in ChEMBL document CHEMBL1671716, “Antimicrobial susceptibility patterns for recent clinical isolates of anaerobic bacteria in South Korea” (2010).

What was measured:
Type in all cases: functional
Anaerococcus prevotii [1] = test: Antimicrobial activity against Anaerococcus prevotii assessed as percent resistant isolates after 48 hrs by agar dilution method in presence of 4 ug/ml beta-lactamase inhibitor Tazobactam
Method in brief: (§1)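 CLSI agar dilution on recent Korean clinical anaerobe isolates. Inoculum 10^5 CFU per spot by replicator. Plates incubated in an anaerobic chamber at 37°C for 48 h. For piperacillin plus tazobactam, tazobactam was held constant at 4 μg/ml. Resistance and susceptibility rates derived from MICs.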

[2] = system: Peptoniphilus asaccharolyticus; test: Antimicrobial activity against Peptoniphilus asaccharolyticus after 48 hrs by agar dilution method in presence of 4 ug/ml beta-lactamase inhibitor Tazobactam
Method in brief: (§2)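 CLSI agar dilution (M11-A7); inoculum 10^5 CFU applied by replicator; plates incubated anaerobically 48 h at 37°C. For piperacillin-tazobactam, tazobactam held constant at 4 μg/ml.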

Prevotella bivia = test: Antimicrobial activity against Prevotella bivia after 48 hrs by agar dilution method in presence of 4 ug/ml beta-lactamase inhibitor Tazobactam; method in brief: as §2
Phocaeicola vulgatus [3] = test: Antimicrobial activity against Bacteroides vulgatus after 48 hrs by agar dilution method in presence of 4 ug/ml beta-lactamase inhibitor Tazobactam
Method in brief: (§3)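 MICs by CLSI agar dilution for piperacillin combined with tazobactam, with tazobactam held constant at 4 μg/ml. Clinical anaerobe isolates inoculated at 10^5 CFU by Steers replicator. Plates kept in an anaerobic chamber at 37°C for 48 h.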

Bacteroides ovatus = test: Antimicrobial activity against Bacteroides ovatus after 48 hrs by agar dilution method in presence of 4 ug/ml beta-lactamase inhibitor Tazobactam; method in brief: as §3
Clostridium perfringens = test: Antimicrobial activity against Clostridium perfringens after 48 hrs by agar dilution method in presence of 4 ug/ml beta-lactamase inhibitor Tazobactam
Method in brief: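 Agar dilution per CLSI on Korean clinical C. perfringens isolates. Tazobactam at a fixed 4 μg/ml with piperacillin. 10^5 CFU spotted by replicator, then 48 h at 37°C in an anaerobic chamber. MIC read.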

Actinomyces israelii = test: Antimicrobial activity against Actinomyces israelii after 48 hrs by agar dilution method in presence of 4 ug/ml beta-lactamase inhibitor Tazobactam; method in brief: as §3
Bacteroides caccae = test: Antimicrobial activity against Bacteroides caccae after 48 hrs by agar dilution method in presence of 4 ug/ml beta-lactamase inhibitor Tazobactam; method in brief: as §3
Hoylesella oralis = test: Antimicrobial activity against Prevotella oralis after 48 hrs by agar dilution method in presence of 4 ug/ml beta-lactamase inhibitor Tazobactam; method in brief: as §2
Parvimonas micra [4] = test: Antimicrobial activity against Peptostreptococcus micros after 48 hrs by agar dilution method in presence of 4 ug/ml beta-lactamase inhibitor Tazobactam; method in brief: as §2
Actinomyces naeslundii [5] = test: Antimicrobial activity against Actinomyces naeslundii after 48 hrs by agar dilution method in presence of 4 ug/ml beta-lactamase inhibitor Tazobactam; method in brief: as §3
Phocaeicola vulgatus [6] = test: Antimicrobial activity against Bacteroides vulgatus assessed as percent susceptible isolates after 48 hrs by agar dilution method in presence of 4 ug/ml beta-lactamase inhibitor Tazobactam
Schaalia meyeri = test: Antimicrobial activity against Actinomyces meyeri assessed as percent resistant isolates after 48 hrs by agar dilution method in presence of 4 ug/ml beta-lactamase inhibitor Tazobactam; method in brief: as §1
Finegoldia magna = test: Antimicrobial activity against Finegoldia magna assessed as percent susceptible isolates after 48 hrs by agar dilution method in presence of 4 ug/ml beta-lactamase inhibitor Tazobactam; method in brief: as §2
[7] = system: Bacteroides thetaiotaomicron; test: Antimicrobial activity against Bacteroides thetaiotaomicron assessed as percent susceptible isolates after 48 hrs by agar dilution method in presence of 4 ug/ml beta-lactamase inhibitor Tazobactam
Anaerococcus prevotii [8] = test: Antimicrobial activity against Anaerococcus prevotii assessed as percent susceptible isolates after 48 hrs by agar dilution method in presence of 4 ug/ml beta-lactamase inhibitor Tazobactam
Schaalia odontolytica = test: Antimicrobial activity against Actinomyces odontolyticus assessed as percent resistant isolates after 48 hrs by agar dilution method in presence of 4 ug/ml beta-lactamase inhibitor Tazobactam; method in brief: as §1
Fusobacterium necrogenes = test: Antimicrobial activity against Fusobacterium necrogenes after 48 hrs by agar dilution method in presence of 4 ug/ml beta-lactamase inhibitor Tazobactam; method in brief: as §2
Bifidobacterium sp. = test: Antimicrobial activity against Bifidobacterium sp. after 48 hrs by agar dilution method in presence of 4 ug/ml beta-lactamase inhibitor Tazobactam; method in brief: as §3
Fusobacterium varium = test: Antimicrobial activity against Fusobacterium varium after 48 hrs by agar dilution method in presence of 4 ug/ml beta-lactamase inhibitor Tazobactam; method in brief: as §2
[9] = system: Bifidobacterium adolescentis; test: Antimicrobial activity against Bifidobacterium adolescentis assessed as percent resistant isolates after 48 hrs by agar dilution method in presence of 4 ug/ml beta-lactamase inhibitor Tazobactam; method in brief: as §1
[10] = system: Porphyromonas asaccharolytica; test: Antimicrobial activity against Porphyromonas asaccharolytica after 48 hrs by agar dilution method in presence of 4 ug/ml beta-lactamase inhibitor Tazobactam; method in brief: as §2
Actinomyces naeslundii [11] = test: Antimicrobial activity against Actinomyces naeslundii assessed as percent resistant isolates after 48 hrs by agar dilution method in presence of 4 ug/ml beta-lactamase inhibitor Tazobactam; method in brief: as §1
Parvimonas micra [12] = test: Antimicrobial activity against Peptostreptococcus micros assessed as percent susceptible isolates after 48 hrs by agar dilution method in presence of 4 ug/ml beta-lactamase inhibitor Tazobactam; method in brief: as §2

With CCN1CCN(C(=O)N[C@@H](C(=O)N[C@@H]2C(=O)N3[C@@H]2SC(C)(C)[C@@H]3C(=O)O)c2ccccc2)C(=O)C1=O [PIPERACILLIN] the Activity (Anaerococcus prevotii [1]) was 0%, the MIC50 [2] was ≤ 0.03 µg/mL and the MIC90 [2] was 0.06 µg/mL. The MIC50 (Prevotella bivia) was ≤ 0.03 µg/mL, the MIC90 (Prevotella bivia) was 4 µg/mL and the MIC50 (Phocaeicola vulgatus [3]) was 8 µg/mL. It also gave an MIC90 (Phocaeicola vulgatus [3]) of 64 µg/mL, an MIC50 (Bacteroides ovatus) of 8 µg/mL and an MIC90 (Bacteroides ovatus) of 64 µg/mL. It also gave an MIC50 (Clostridium perfringens) of 0.25 µg/mL, an MIC90 (Clostridium perfringens) of 0.5 µg/mL and an MIC50 (Actinomyces israelii) of 0.5 µg/mL. The MIC90 (Actinomyces israelii) was 8 µg/mL, the MIC50 (Bacteroides caccae) was 8 µg/mL and the MIC90 (Bacteroides caccae) was 64 µg/mL. The MIC50 (Hoylesella oralis) was ≤ 0.03 µg/mL, the MIC90 (Hoylesella oralis) was 4 µg/mL and the MIC50 (Parvimonas micra [4]) was 0.25 µg/mL. For the same compound, the MIC90 (Parvimonas micra [4]) was 16 µg/mL, the MIC50 (Actinomyces naeslundii [5]) was 0.5 µg/mL and the MIC90 (Actinomyces naeslundii [5]) was 8 µg/mL. The Activity (Phocaeicola vulgatus [6]) was 89%, the Activity (Schaalia meyeri) was 0% and the Activity (Finegoldia magna) was 100%. It also gave an Activity [7] of 89%, an Activity (Anaerococcus prevotii [8]) of 100% and an Activity (Schaalia odontolytica) of 0%. The MIC (Fusobacterium necrogenes) was 0.03 µg/mL, the MIC50 (Bifidobacterium sp.) was 0.5 µg/mL and the MIC90 (Bifidobacterium sp.) was 8 µg/mL. For the same compound, the MIC (Fusobacterium varium) was 0.03 µg/mL, the Activity [9] was 0% and the MIC [10] was 0.03 µg/mL. For the same compound, the Activity (Actinomyces naeslundii [11]) was 0% and the Activity (Parvimonas micra [12]) was 0%.
